pIC50: −log10 of the molar value.
molecular target: T1, Polyunsaturated fatty acid lipoxygenase ALOX15 (Homo sapiens) (UniProt P16050); experiment: Inhibition of recombinant human 15-LOX-1 expressed in Escherichia coli BL21(DE3) assessed as residual activity at 50 uM using linoleic acid as substrate preincubated for 10 mins followed by substrate addition; details: not given
T1 sequence (whole entry): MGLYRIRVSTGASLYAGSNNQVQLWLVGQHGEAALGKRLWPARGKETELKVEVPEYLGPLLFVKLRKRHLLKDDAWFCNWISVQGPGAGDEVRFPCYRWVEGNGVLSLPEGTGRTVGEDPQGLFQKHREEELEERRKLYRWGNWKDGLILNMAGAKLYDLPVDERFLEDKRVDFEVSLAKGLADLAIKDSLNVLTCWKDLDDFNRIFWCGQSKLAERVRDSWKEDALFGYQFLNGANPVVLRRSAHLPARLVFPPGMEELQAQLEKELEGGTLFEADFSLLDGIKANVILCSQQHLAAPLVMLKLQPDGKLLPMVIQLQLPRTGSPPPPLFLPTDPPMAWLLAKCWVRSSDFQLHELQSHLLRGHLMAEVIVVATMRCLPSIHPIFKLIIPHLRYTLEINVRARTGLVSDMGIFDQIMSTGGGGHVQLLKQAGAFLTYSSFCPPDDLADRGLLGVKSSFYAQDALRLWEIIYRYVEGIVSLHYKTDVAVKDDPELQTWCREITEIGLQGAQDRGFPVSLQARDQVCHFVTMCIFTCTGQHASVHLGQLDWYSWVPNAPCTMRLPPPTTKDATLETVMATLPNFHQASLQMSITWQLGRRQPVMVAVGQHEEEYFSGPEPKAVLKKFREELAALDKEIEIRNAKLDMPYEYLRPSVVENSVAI
Outline: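 h-15-LOX-1 (1:100 enzyme stock, 1:400 final) preincubated 10 min at room temperature with inhibitor in 25 mM HEPES pH 7.4, then linoleic acid added to 25 µM final (inhibitor 50 µM final). 13(S)-HpODE formation read as A234 over time, rate taken from linear part within first 16 min; no-inhibitor = 100%, no-enzyme = 0%. Triplicate.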

Activity [%]	SMILES
100	Nc1[nH]c(C(=O)c2ccccc2)c(-c2c(F)cccc2F)c1C(=O)c1ccc(Cl)c(Cl)c1
73.1	Nc1[nH]c(C(=O)c2ccccc2)c(-c2ccc(Cl)cc2Cl)c1C(=O)c1ccccc1
109	NC(=O)c1c(N)[nH]c(C(=O)c2ccccc2)c1-c1ccc(Cl)cc1Cl
53.3	Nc1[nH]c(C(=O)c2ccc(Cl)cc2)c(-c2ccc(Br)cc2)c1C(=O)NCCc1c[nH]c2ccccc12
86.5 to 87.5	Nc1[nH]c(C(=O)c2ccccc2)c(-c2ccc(Cl)cc2)c1C(=O)c1c[nH]c2cc(F)ccc12
79.7	Cc1[nH]c2ccccc2c1C(=O)c1c(N)[nH]c(C(=O)c2ccccc2)c1-c1ccc(Cl)cc1
58	COc1ccc(C(=O)c2[nH]c(N)c(C(N)=O)c2-c2ccc(OC)c(OC)c2)cc1
90.7	COc1ccc(-c2c(C(=O)c3ccccc3)[nH]c(N)c2C(=O)NCc2ccccc2)cc1OC
34	COc1ccc2cccc(-c3c(C(=O)c4ccc(Br)cc4)[nH]c(N)c3C(=O)NC3CCCCC3)c2c1
104	CCCCNC(=O)c1c(N)[nH]c(C(=O)c2ccccc2)c1-c1ccc(Cl)cc1
36	Nc1[nH]c(C(=O)c2ccc(Br)cc2)c(-c2ccc3ccccc3c2)c1C(=O)NCCc1c[nH]c2ccccc12
83.1	Nc1[nH]c(C(=O)c2ccc(Br)cc2)c(-c2ccccc2Br)c1C(=O)NCCc1c[nH]c2ccccc12
75.6	COCCNC(=O)c1c(N)[nH]c(C(=O)c2ccc(Br)cc2)c1-c1cccc2ccc(OC)cc12
98.5	Nc1[nH]c(C(=O)c2ccccc2)c(-c2ccccn2)c1C(=O)c1c[nH]c2cc(F)ccc12
87.4	NC(=O)c1c(N)[nH]c(C(=O)c2ccccc2)c1-c1ccccc1Br
86.9	CC(C)(C)C(=O)c1c(N)[nH]c(C(=O)c2ccccc2)c1-c1ccc(C(F)(F)F)cc1
89.4	COc1ccc(C(=O)c2[nH]c(N)c(C(=O)c3c[nH]c4ccccc34)c2-c2ccc(OC)cc2)cc1
92.2	Nc1[nH]c(C(=O)c2ccccc2)c(-c2ccccc2C(F)(F)F)c1C(=O)NCc1ccc(F)cc1
75.1	Nc1[nH]c(C(=O)c2ccccc2)c(-c2ccc(F)cc2)c1C(=O)Cc1ccccc1

Activity [%]	SMILES
86.7	Nc1[nH]c(C(=O)c2ccccc2)c(-c2ccccc2Br)c1C(=O)NC1CCCCC1
72.5	Nc1[nH]c(C(=O)c2ccccc2)c(-c2ccc(Cl)cc2[N+](=O)[O-])c1C(=O)NCCc1c[nH]c2ccccc12
85	Nc1[nH]c(C(=O)c2ccccc2)c(-c2ccc([N+](=O)[O-])cc2)c1C(=O)N1CCC(CO)CC1
101	Nc1[nH]c(C(=O)c2ccccc2)c(-c2ccccc2C(F)(F)F)c1C(=O)NC1CCCCC1
63.3	Nc1[nH]c(C(=O)c2ccc(Br)cc2)c(-c2ccc(Br)cc2)c1C(=O)N1CCCCC1
75.9	Nc1[nH]c(C(=O)c2ccc(Br)cc2)c(-c2ccc3c(c2)OCO3)c1C(=O)NCCc1c[nH]c2ccccc12
107	Nc1[nH]c2cc(Cl)ccc2c1C(=O)N1CCOCC1
92.7	Nc1[nH]c(C(=O)c2ccccc2)c(-c2c(F)cccc2Cl)c1C(=O)NCCc1c[nH]c2ccccc12
79.9	CC(C)(C)C(=O)c1c(N)[nH]c(C(=O)c2ccccc2)c1-c1ccc(Cl)cc1Cl
117	COc1ccc(-c2c(C(=O)c3ccccc3)[nH]c(N)c2C(N)=O)cc1OC
86.4	Nc1[nH]c(C(=O)c2ccccc2)c(-c2ccccc2C(F)(F)F)c1C(=O)c1cccs1
88.3	Nc1[nH]c(C(=O)c2ccccc2)c(-c2ccc(Cl)cc2Cl)c1C(=O)c1ccc(Br)cc1
62.2	Nc1[nH]c(C(=O)c2ccccc2)c(-c2ccc(Br)cc2)c1C(=O)c1ccc(Br)cc1
74.8	Nc1[nH]c(C(=O)c2ccccc2)c(-c2ccc(Cl)cc2F)c1C(=O)NCCc1c[nH]c2ccccc12
50	Nc1[nH]c(C(=O)c2ccc(Br)cc2)c(-c2ccc(Cl)c(Cl)c2)c1C(=O)NCCc1c[nH]c2ccccc12
102	Nc1[nH]c(C(=O)c2ccc(Br)cc2)c(-c2ccc(Br)cc2)c1C(=O)NCc1ccc(F)cc1
112	CC(C)(C)C(=O)c1c(N)[nH]c(C(=O)c2ccccc2)c1-c1ccccc1
98.1	Nc1[nH]c(C(=O)c2ccccc2)c(-c2ccccc2[N+](=O)[O-])c1C(=O)NCCc1c[nH]c2ccccc12
75.8	COc1ccc(C(=O)c2[nH]c(N)c(C(=O)c3c[nH]c4ccccc34)c2-c2ccc(F)c(OC)c2)cc1

Activity [%]	SMILES
88.8	Nc1[nH]c(C(=O)c2ccccc2)c(-c2ccc(Cl)cc2)c1C(=O)NCc1ccco1
115	Nc1[nH]c(C(=O)c2ccccc2)c(-c2cccc3ccccc23)c1C(=O)NCc1ccc(Cl)cc1Cl
98.9	NC(=O)c1c(N)[nH]c(C(=O)c2ccccc2)c1-c1ccncc1
70.3	COc1ccc(C(=O)c2[nH]c(N)c(C(=O)NCCc3c[nH]c4ccccc34)c2-c2ccc(OC)c(OC)c2)cc1
99.3	NC(=O)c1c(N)[nH]c(C(=O)c2ccccc2)c1-c1ccc(Br)cc1
19.3	Nc1[nH]c(C(=O)c2ccc(Br)cc2)c(-c2ccc(Cl)cc2)c1C(=O)NCCc1c[nH]c2ccccc12
90.2	COc1ccc(-c2c(C(=O)c3ccccc3)[nH]c(N)c2C(=O)NC2CC2)cc1OC
116	NC(=O)c1c(N)[nH]c(C(=O)c2ccccc2)c1-c1ccccc1
106	Nc1[nH]c(C(=O)c2ccccc2)c(-c2ccncc2)c1C(=O)NCCc1c[nH]c2ccccc12
102	Nc1[nH]c2cc(C(F)(F)F)ccc2c1C(=O)NCc1ccc(F)cc1
52.6	Nc1[nH]c(C(=O)c2ccccc2)c(-c2cccc(C(F)(F)F)c2)c1C(=O)NCCc1c[nH]c2ccccc12
94.9	Nc1[nH]c(C(=O)c2ccccc2)c(-c2ccc(Cl)cc2)c1C(=O)NCCC1=CCCCC1
73.7	Nc1[nH]c(C(=O)c2ccccc2)c(-c2cccc3ccccc23)c1C(=O)c1cccs1
64.5	COc1ccc(C(=O)c2[nH]c(N)c(C(=O)NCCc3c[nH]c4ccccc34)c2-c2ccc(Cl)cc2Cl)cc1
104	CC(C)(C)C(=O)c1c(N)[nH]c(C(=O)c2ccccc2)c1-c1cc2ccccc2nc1Cl
86.3	COc1ccc2cccc(-c3c(C(=O)c4ccc(Br)cc4)[nH]c(N)c3C(=O)NCc3ccc(F)c(F)c3)c2c1
80.2	Nc1[nH]c2cc(Cl)ccc2c1C(=O)NCCc1ccc(Cl)cc1
-29.7	Nc1[nH]c(C(=O)c2ccccc2)c(-c2cc(F)ccc2Br)c1C(=O)NCCc1c[nH]c2ccccc12
70.9	Nc1[nH]c(C(=O)c2ccccc2)c(-c2ccccc2Cl)c1C(=O)c1ccccc1

tested on: HCC-1.2; experiment: Cytotoxicity against human HCC1.2 cells assessed as growth inhibition after 48 hrs by neutral red assay; type: functional; details: not given
Outline: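 HCC-1.2 hepatocarcinoma cells grown in RPMI1640 with 10% heat-inactivated FCS at 37 °C, 5% CO2. 2 × 10^5 cells/well seeded and grown 48 h. Viable cells quantified by neutral red (50 μg/mL) uptake from serum-free medium over 2 h. Dye dissolved in 1% acetic acid/70% ethanol, read as absorbance 560 minus 620 nm. Triplicate wells; three to five independent experiments; LD50 reported.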

SMILES	Activity
Nc1[nH]c(C(=O)c2ccccc2)c(-c2ccc(Cl)cc2Cl)c1C(=O)c1cccc(Br)c1	Dose-dependent effect
Nc1[nH]c(C(=O)c2ccccc2)c(-c2ccc3ccccc3c2)c1C(=O)c1ccc(Cl)c(Cl)c1	Dose-dependent effect

same assay, conditions: HCC-1.2, 48 h, read-out: LD50 (the source's name)

SMILES	CC50 [µM]
Nc1[nH]c(C(=O)c2ccccc2)c(-c2ccc(Cl)cc2Cl)c1C(=O)c1cccc(Br)c1	1.64
Nc1[nH]c(C(=O)c2ccccc2)c(-c2ccc3ccccc3c2)c1C(=O)c1ccc(Cl)c(Cl)c1	2.64

molecular target: T2, Polyunsaturated fatty acid lipoxygenase ALOX15 (Homo sapiens, UniProt P16050); experiment: Inhibition of recombinant human 15-LOX-1 expressed in Escherichia coli BL21(DE3) using linoleic acid as substrate preincubated for 10 mins followed by substrate addition; details: not given
T2 sequence (P16050 whole entry): T1 sequence (whole entry)

pIC50	SMILES
< 4.00	CCOC(=O)c1ccc(N)[nH]1
< 4.00	Nc1[nH]c(C(=O)c2ccccc2)c(-c2c(F)cccc2F)c1C(=O)c1ccc(Cl)c(Cl)c1
< 4.00	Nc1[nH]c(C(=O)c2ccccc2)c(-c2ccncc2)c1C(=O)c1cccc(Cl)c1
< 4.00	Nc1[nH]c(C(=O)c2ccccc2)c(-c2ccc(Cl)cc2Cl)c1C(=O)c1cccs1
< 4.00	Nc1[nH]c(C(=O)c2ccccc2)c(-c2ccc(Cl)cc2)c1C(=O)c1cccc(Cl)c1
< 4.00	Nc1[nH]c(C(=O)c2ccccc2)c(-c2ccc3c(c2)OCO3)c1C(=O)c1cccc(Cl)c1
< 4.00	Nc1[nH]c(C(=O)c2ccccc2)c(-c2cccc(Cl)c2)c1C(=O)c1cccc(Cl)c1
< 4.00	Nc1[nH]c(C(=O)c2ccccc2)c(-c2ccc(-c3ccccc3)cc2)c1C(=O)c1cccc(Cl)c1
< 4.00	Nc1[nH]c(C(=O)c2ccccc2)c(-c2ccc(Cl)cc2Cl)c1C(=O)c1ccccc1
< 4.00	NC(=O)c1c(N)[nH]c(C(=O)c2ccccc2)c1-c1ccc(Cl)cc1Cl
< 4.00	Nc1[nH]c(C(=O)c2ccccc2)c(-c2cccc3ccccc23)c1C(=O)c1ccc(Cl)c(Cl)c1
< 4.00	Nc1[nH]c(C(=O)c2ccccc2)c(-c2ccc(Cl)cc2Cl)c1C(=O)c1cccc(F)c1
< 4.00	Nc1[nH]c(C(=O)c2ccccc2)c(-c2ccccc2Cl)c1C(=O)c1cccc(Cl)c1
< 4.00	CCOC(=O)c1ccc[nH]1
< 4.00	Nc1[nH]c(C(=O)c2ccccc2)c(-c2cccnc2)c1C(=O)c1cccc(Cl)c1

SMILES	pIC50
Nc1[nH]c(C(=O)c2ccccc2)c(-c2ccc(Cl)cc2Cl)c1C(=O)c1cccc(Br)c1	5.20
